An excerpt weighted towards active compounds, which were near 1.7% of everything screened.
IDE act – activators of human insulin-degrading enzyme in cells; P14735; HEK cells, FAbeta-B cleavage, fluorescence polarization; 0% vehicle, 100% cell-free pure enzyme wells; activation, % at 5.96 µM; 340,000 tested, 0.073% active; AID 493087;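 active = activation above the mean of all tested compounds plus 3 SD, set per screening campaign, cut at about 17% in these data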
Target sequence (P14735 whole entry, looked up): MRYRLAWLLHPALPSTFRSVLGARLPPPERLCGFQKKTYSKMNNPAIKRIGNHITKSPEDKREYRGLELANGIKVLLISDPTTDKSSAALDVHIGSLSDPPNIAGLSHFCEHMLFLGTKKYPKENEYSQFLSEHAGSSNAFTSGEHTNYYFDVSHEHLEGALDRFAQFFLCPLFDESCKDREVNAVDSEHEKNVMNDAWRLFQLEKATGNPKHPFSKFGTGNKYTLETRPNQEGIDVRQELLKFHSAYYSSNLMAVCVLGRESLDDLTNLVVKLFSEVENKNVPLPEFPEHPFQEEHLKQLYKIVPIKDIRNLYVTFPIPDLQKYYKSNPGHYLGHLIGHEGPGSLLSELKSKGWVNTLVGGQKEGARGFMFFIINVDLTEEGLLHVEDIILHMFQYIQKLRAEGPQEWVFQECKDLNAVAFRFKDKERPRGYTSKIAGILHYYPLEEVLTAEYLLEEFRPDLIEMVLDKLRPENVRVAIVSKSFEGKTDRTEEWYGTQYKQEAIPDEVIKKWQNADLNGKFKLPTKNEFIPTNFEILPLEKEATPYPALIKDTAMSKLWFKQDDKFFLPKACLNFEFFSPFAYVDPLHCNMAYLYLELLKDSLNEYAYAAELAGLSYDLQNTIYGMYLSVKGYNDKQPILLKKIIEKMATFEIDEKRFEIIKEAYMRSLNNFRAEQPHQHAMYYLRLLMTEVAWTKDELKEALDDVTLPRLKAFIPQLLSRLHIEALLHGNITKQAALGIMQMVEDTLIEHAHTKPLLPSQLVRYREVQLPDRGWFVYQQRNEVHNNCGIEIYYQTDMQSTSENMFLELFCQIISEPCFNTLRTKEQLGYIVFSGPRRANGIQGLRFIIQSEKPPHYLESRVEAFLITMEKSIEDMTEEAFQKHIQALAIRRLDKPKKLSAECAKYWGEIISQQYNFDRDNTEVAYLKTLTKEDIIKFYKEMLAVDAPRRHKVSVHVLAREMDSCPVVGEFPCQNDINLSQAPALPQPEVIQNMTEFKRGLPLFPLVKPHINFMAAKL
CSN deneddyl inh – inhibitors of human CSN-mediated cullin deneddylation; Q92905; Purified CSN, SCF-Nedd8-OG deneddylation, fluorescence polarization; inhibition, % at 12.5 µM; 360,000 tested, 0.38% active; AID 651999;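 active = pattern-corrected inhibition above about 35%, with an unprinted fluorescence ratio check between 0.5 and 1.5, limit read from the data, passing the limit was not always enough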
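Detection – fluorescence polarization · System – HEK293T-derived human Csn5 enzyme · Controls – substrate-only high control, full reaction low control · Timing – 90 min, room temperature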
TPT1 inh – inhibitors of Candida albicans tRNA 2'-phosphotransferase TPT1; 300,000 tested, 0.81% active; recombinant caTPT1, FP RNA substrate dephosphorylation; inhibition, % at 5 µM;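 active = inhibition above the mean of all tested compounds plus 3 SD, set per screening campaign, cut at about 24% in these data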
HNF4A DNA FP – change in binding of human HNF4 alpha to DNA; activity change, % at 10 µM; HNF4a-FITC DNA binding, fluorescence polarization, 1 h; 360,000 tested, 0.3% active; P41235; AID 1224865; in the data active = activity change above about 30%, passing the limit was not always enough
IDE inh – inhibitors of human insulin-degrading enzyme in cells; 320,000 tested, 0.41% active; inhibition, % at 5.59 µM; HEK cells, FAbetaB cleavage, fluorescence polarization;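 active = percent inhibition above the average of all tested compounds plus 3 SD, set per screening campaign, cut at about 16% in these data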;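 note: IDE supplied by intact live HEK cells; FP after avidin binding of uncleaved biotin substrate so inhibition keeps polarization high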
Rpn11 block – Rpn11 (human) deubiquitinase inhibition | O00487 | human 26S proteasome, Ub4-pepOG fluorescence polarization; 20S core pre-blocked with epoxomicin | inhibition, % at 20 µM | 360,000 tested, 0.59% active;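 active = inhibition at 20 µM, scaled to each plate's controls, above about 33%, limit read from the data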
Large screens that a line does not name were inactive.

CC1=CN2C(=N)/C(=C/c3ccco3)C(=O)N=C2S1	none
COC(=O)/C(=C\c1ccc([N+](=O)[O-])o1)NC(=O)c1ccccc1	none
Cc1ccc(-c2nc3s/c(=C\c4ccco4)c(=O)n3n2)cc1	CSN deneddyl inh 38.4
CC(=O)Oc1ccc(C2=Cc3ccc(OC(C)=O)cc3OC2C)cc1 (stereo not given)	none (no result: TPT1 inh, IDE inh)
NC(=S)NN=C1CSSC1	none (no result: IDE act, TPT1 inh, IDE inh)
COc1ccc(CNc2ncnc3c2[nH]c2ccccc23)cc1	IDE inh 60.5 (no result: IDE act)
CCCOc1ncnc2c1[nH]c1ccc(C)cc12	IDE inh 37.1 (no result: IDE act, CSN deneddyl inh, HNF4A DNA FP, Rpn11 block)
COc1ccc(Cc2c(-c3ccco3)nc3ccc(Cl)cn23)c(C)c1	CSN deneddyl inh 40.1 (no result: IDE act, TPT1 inh, IDE inh)
CN1CCc2c(C#N)c(N3CCCCC3)nc(N3CCOCC3)c2C1	none (no result: IDE act, CSN deneddyl inh, HNF4A DNA FP, Rpn11 block)
Cc1ccc(/C=c2\sc3nc(-c4ccco4)nn3c2=O)o1	CSN deneddyl inh 43.3 (not shown: Rpn11 block)
Cc1cccc(N=Cc2ccccc2O)c1C	none (no result: IDE act, TPT1 inh, IDE inh)
O=C1NC[C@H](CCCCN2CCN(CCc3ccccc3)C(=O)C2=O)N(CCC2CCCCC2)C1=O	none (no result: IDE act, TPT1 inh, IDE inh, Rpn11 block)
NC(=O)C1=C(N=C2CCCCC2)CCCC1	CSN deneddyl inh 53.2 (no result: TPT1 inh, IDE inh)
CCOc1ncnc2c1[nH]c1ccccc12	IDE inh 18.3
Cc1ccn2c(NC3CCCCC3)c(C)nc2c1	none
CCC1=NN2C(=N)/C(=C/c3ccc(OS(=O)(=O)c4ccccc4)cc3)C(=O)N=C2S1	HNF4A DNA FP 33.1
CC1CCCC(C)N1C(=O)CSc1nc(N)cc(N)n1 (stereo not given)	HNF4A DNA FP 53.3
CCc1cccc(CC)c1NC(=O)NC1CCCCC1	none
COc1ccc(-c2csc(-c3cccnc3)n2)cc1C	none
COc1cccc(=O)c2c(C)n(CC(=O)c3ccccc3)c(C)c12	TPT1 inh 29.9
Cc1ccc(S(=O)(=O)N2CCOCC2)cc1C(=O)Nc1ccc(-c2cn3ccsc3n2)cc1	IDE inh 19.9
Cc1ccc(C)c(S(=O)(=O)N2CCCC2CNC(=O)C(=O)NCC2CCCO2)c1 (stereo not given)	HNF4A DNA FP 33.9
CCOc1ccc(C2OCCC(C)O2)cc1OC (stereo not given)	none (no result: TPT1 inh, IDE inh)
CCOC(=O)C1=CCN(S(=O)(=O)c2ccccc2F)C1c1ccccc1 (stereo not given)	none (no result: IDE act, TPT1 inh, IDE inh)
O=C(c1cnn(C(=O)c2ccco2)c1)c1cc(F)ccc1O	IDE act 27.4 (no result: TPT1 inh)
Cc1ccc(Cn2ncc3c(N4CCN(C)CC4)ncnc32)cc1	none
Cc1cc(S(=O)(=O)Nc2ccc(C(=O)NC3CC3)cc2)ccc1F	none (no result: IDE act, TPT1 inh, IDE inh)
N=C1S/C(=C\c2ccccc2)C(=O)N1c1ccc(F)cc1	none
COc1ccc(C2=C/C(=C\c3ccc(OC(C)=O)cc3)C(=O)O2)cc1	none
N#CCCn1cc(/C=N/NC(N)=S)c(-c2ccccc2)n1	CSN deneddyl inh 106.6
CC(=O)Nc1ccc(CN(C)c2c(C)nc3ccc(C(=O)N(C)Cc4ccccc4)cn23)cc1	none (no result: IDE act, TPT1 inh, IDE inh)
OCC[C@@H]1C[C@H](O)[C@@H](O)[C@@]2(OCc3ccc(CO)cc32)O1	none (no result: IDE act, TPT1 inh, IDE inh)
CCOC(=O)C1=C(C)NC(C)=C(C(=O)OCC)C1c1ccc(O)cc1	none
CCc1cc(Cn2nc(C(=O)O)cc2-c2ccccc2)on1	IDE act 19.3
COc1ccc(/C=C/C(=O)NC(=S)Nc2ccc(S(=O)(=O)Nc3ccc(OC)nn3)cc2)cc1	none
COc1cccc2cc(-c3ccnc(=S)[nH]3)oc12	IDE inh 39.3 (no result: IDE act, CSN deneddyl inh, HNF4A DNA FP, Rpn11 block)
COc1cc(C2c3c([nH]c(=O)[nH]c3=O)Nc3ccc4ccccc4c32)cc(OC)c1OC (stereo not given)	CSN deneddyl inh 66.2
Cc1nc([N+](=O)[O-])cn1CC(=O)c1ccc(F)cc1	HNF4A DNA FP 76.8
CC(CSC(=O)c1ccccc1)C(=O)N1c2ccccc2CC1C(=O)O (stereo not given)	none (no result: IDE act, TPT1 inh, IDE inh)
O=C1CSC(=S)N1/N=C/c1c(F)cccc1F	none
Fc1ccc(COc2ccccc2CNCc2ccncc2)cc1	IDE inh 17.4
CCOC(=O)COc1ccc(Br)cc1/C=C/c1[nH]c(=O)[nH]c(=O)c1[N+](=O)[O-]	CSN deneddyl inh 38.7
Cc1cnc(Sc2ncccc2[N+](=O)[O-])nc1	none
CCN(CC)C(=O)C1=C(C)N(Cc2ccc(OC)cc2)C(=O)C(CC(=O)NCCc2ccccn2)C1 (stereo not given)	CSN deneddyl inh 85.3 (no result: IDE act, TPT1 inh, IDE inh)
CCN(CC)C(=O)C1=C(C)N(Cc2ccc(C(C)(C)C)cc2)C(=O)C(CC(=O)NC(c2ccccc2)c2ccccc2)C1 (stereo not given)	CSN deneddyl inh active (no result: IDE act, TPT1 inh, IDE inh)
COc1ccc(CCNC(=O)c2ccc(Cl)c(S(=O)(=O)N3CCCCCC3)c2)cc1	none (no result: TPT1 inh)
COc1cccc(Nc2nc(C(N)Cc3ccccc3)cs2)n1 (stereo not given)	none (no result: IDE act, TPT1 inh, IDE inh)
O=C(Nc1cccc(S(=O)(=O)NC2=NCCCCC2)c1)c1cc(-c2ccco2)nc2ccccc12	Rpn11 block 40.9
O=C1CSC(=S)N1N=Cc1c(O)ccc2ccccc12	HNF4A DNA FP 93.1 (not shown: TPT1 inh, IDE inh, Rpn11 block)
CC[C@]12c3[nH]c4ccc(Cl)cc4c3CCN1C(=O)[C@@H](CC(=O)NCCN1CCOCC1)C[C@@H]2C(=O)N1CCN(C(=O)c2ccco2)CC1	CSN deneddyl inh 95.5 (no result: TPT1 inh, IDE inh)
Cc1cccc(NC(=O)CCc2nc3sc4c(c3c(=O)[nH]2)CCCC4)c1	none
CCOc1ccc(N2CC(C(=O)OC)CC2=O)cc1 (stereo not given)	HNF4A DNA FP 49.8
O=C(c1ccc(-c2ccccc2)cc1)N1CCN(c2ccc3c(c2)C2CC3CCN2C(=O)OCc2ccccc2)CC1 (stereo not given)	CSN deneddyl inh 112.6 (no result: IDE act, TPT1 inh, IDE inh)
Cc1ccc(Cc2c(-c3ccc(F)cc3)nc3c(C)cc(Br)cn23)cc1	none (no result: IDE act, TPT1 inh, IDE inh)
CC(=O)N1CCc2cc(S(=O)(=O)NCCC(=O)N3CCN(Cc4ccccc4)CC3)ccc21	IDE act 19.0
CCCSc1nc(C)c(-c2csc(C(C#N)=C3CCCC3)n2)cc1C#N	CSN deneddyl inh 45.1

From PubChem
